The values that follow come from ChEMBL document CHEMBL1139657, “Isothiazoloquinolones containing functionalized aromatic hydrocarbons at the 7-position: synthesis and in vitro activity of a series of potent antibacterial agents with diminished cytotoxicity in human cells” (Bioorg Med Chem Lett, 2006).

Converted amounts (≈) assume the structure as drawn.

For assay [1], the system named is Escherichia coli. Briefly: Antimicrobial activity against Escherichia coli ATCC 25922. It is filed as functional. In outline:
(§1)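 MIC taken as lowest concentration giving no visible bacterial growth after incubation at 37 °C for 18–24 h.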

Assay [2] addresses DNA topoisomerase II (Homo sapiens) (UniProt P11388+Q02880). Briefly: Inhibitory activity against human topoisomerase 2. It counts as protein assay.
Assay [3] addresses DNA gyrase (Escherichia coli, UniProt P0AES4+P0AES6). Put plainly: Inhibitory activity against wild type Escherichia coli gyrase. It is filed as protein-complex assay.
The subject of assay [4] is HEp-2. Put plainly: Cytotoxicity against human Hep2 laryngeal carcinoma cell line. It counts as functional.
For assay [5], the target named is DNA topoisomerase 4 subunit A (Staphylococcus aureus, UniProt P0C1U9). Briefly: Inhibitory activity against wild type Staphylococcus aureus topoisomerase 4.
Chain of DNA topoisomerase 4 subunit A (P0C1U9 whole entry): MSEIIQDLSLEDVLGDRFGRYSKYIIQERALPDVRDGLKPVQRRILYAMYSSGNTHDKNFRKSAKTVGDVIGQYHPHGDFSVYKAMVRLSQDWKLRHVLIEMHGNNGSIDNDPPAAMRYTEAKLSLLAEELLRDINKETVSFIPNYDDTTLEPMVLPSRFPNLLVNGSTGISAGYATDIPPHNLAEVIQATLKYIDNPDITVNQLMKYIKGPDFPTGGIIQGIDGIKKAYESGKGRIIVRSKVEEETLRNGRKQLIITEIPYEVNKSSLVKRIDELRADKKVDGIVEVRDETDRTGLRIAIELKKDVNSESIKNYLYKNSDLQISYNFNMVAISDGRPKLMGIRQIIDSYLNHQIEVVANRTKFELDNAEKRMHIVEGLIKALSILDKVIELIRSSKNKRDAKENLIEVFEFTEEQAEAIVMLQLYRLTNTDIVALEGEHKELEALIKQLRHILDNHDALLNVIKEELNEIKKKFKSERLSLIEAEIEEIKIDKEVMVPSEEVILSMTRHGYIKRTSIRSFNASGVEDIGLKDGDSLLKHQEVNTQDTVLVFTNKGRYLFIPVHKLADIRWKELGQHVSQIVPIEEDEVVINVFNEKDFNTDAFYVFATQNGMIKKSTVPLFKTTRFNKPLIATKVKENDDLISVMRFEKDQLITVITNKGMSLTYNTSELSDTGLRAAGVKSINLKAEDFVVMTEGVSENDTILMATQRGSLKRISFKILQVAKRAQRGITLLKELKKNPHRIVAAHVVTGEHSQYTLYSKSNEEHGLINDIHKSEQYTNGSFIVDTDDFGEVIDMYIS
In assay [6] the test system is Staphylococcus aureus. Put plainly: Antimicrobial activity against methicillin-resistant Staphylococcus aureus 700699. It is filed as functional. In outline: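 MIC taken as the lowest compound concentration preventing visible bacterial growth after incubation at 37 °C for 18–24 h.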
For assay [7], the system named is Staphylococcus aureus. Briefly: Antimicrobial activity against Staphylococcus aureus ATCC 29213. It is filed as functional. In outline:
as §1

As to `O=c1[nH]sc2c1c(=O)c1cc(F)c(N3CCNCC3)cc1n2C1CC1`, the values for the MIC in assay [1], in assay [6] and in assay [7] were 0.004 µg/mL (≈ 0.0111 µM), 4 µg/mL (≈ 11.1 µM) and 50 ng/mL (≈ 0.139 µM), respectively. The EC2 in assay [2] was found to be 20 µM. The IC50 – broadly, the concentration that gives 50% inhibition – in assay [3] worked out at 100 nM; in assay [5], 500 nM. Also, it took 7 µM to reach half-maximal cytotoxicity in assay [4] (CC50).
In the case of `CC(=O)Nc1cccc(-c2cc3c(cc2F)c(=O)c2c(=O)[nH]sc2n3C2CC2)c1`, the MIC (usually the least concentration at which growth counts as inhibited) amounted to 0.125 µg/mL (≈ 0.305 µM) in assay [1], 64 µg/mL (≈ 156 µM) in assay [6] and 4 ng/mL (≈ 0.00977 µM) in assay [7].
For the compound `Nc1ccccc1-c1cc2c(cc1F)c(=O)c1c(=O)[nH]sc1n2C1CC1`, the MIC in assay [1] was 0.125 µg/mL (≈ 0.34 µM); in assay [6] it was 64 µg/mL (≈ 174 µM); in assay [7] it was 30 ng/mL (≈ 0.0817 µM). In addition, the CC50 (usually the concentration giving 50% cytotoxicity) in assay [4] was found to be 46 µM.
Turning to `NCc1ccc(-c2cc3c(cc2F)c(=O)c2c(=O)[nH]sc2n3C2CC2)cc1`, the MIC in assay [1] is 0.015 µg/mL (≈ 0.0393 µM); in assay [6], 8 µg/mL (≈ 21 µM); in assay [7], 30 ng/mL (≈ 0.0787 µM). The values for the IC50 in assay [3] and in assay [5] were 100 nM and 1500 nM, respectively. For the same compound, the CC50 in assay [4] turned out to be 4 µM.
Regarding `Cc1ccc(-c2cc3c(cc2F)c(=O)c2c(=O)[nH]sc2n3C2CC2)cc1N`, the MIC in assay [1] was found to be 0.125 µg/mL (≈ 0.328 µM); in assay [6], 2 µg/mL (≈ 5.24 µM); in assay [7], 8 ng/mL (≈ 0.021 µM). Also, half-maximal cytotoxicity in assay [4] (CC50) was put at 18 µM.
For the compound `O=c1[nH]sc2c1c(=O)c1cc(F)c(-c3ccc(O)cc3)cc1n2C1CC1`, the MIC in assay [1] is 0.03 µg/mL (≈ 0.0814 µM); in assay [6], 0.125 µg/mL (≈ 0.339 µM); in assay [7] it was 4 ng/mL (≈ 0.0109 µM). Moreover, the EC2 in assay [2] turned out to be 15 µM. The figures for the IC50 in assay [3] and in assay [5] were 800 nM and 25000 nM, respectively. In assay [4], the midpoint of cytotoxicity, the CC50, lay at 8 µM.
`O=c1[nH]sc2c1c(=O)c1cc(F)c(-c3cccc(C4CCCCN4)c3)cc1n2C1CC1` (configuration not stated): the MIC in assay [1] was 0.125 µg/mL (≈ 0.287 µM); in assay [6], 8 µg/mL (≈ 18.4 µM); in assay [7], 60 ng/mL (≈ 0.138 µM). The values for the concentration for half-maximal inhibition (IC50) in assay [3] and in assay [5] were 700 nM and 2700 nM, respectively. Besides, in assay [4], half-maximal cytotoxicity (CC50) was put at 4 µM.
`COc1c(N2C[C@@H]3CCCN[C@@H]3C2)c(F)cc2c(=O)c(C(=O)O)cn(C3CC3)c12` [MOXIFLOXACIN]: the MIC in assay [1] turned out to be 0.015 µg/mL (≈ 0.0374 µM); in assay [6], 2 µg/mL (≈ 4.98 µM); in assay [7], 60 ng/mL (≈ 0.149 µM). In addition, the CC50 in assay [4] is > 100 µM.
Take `O=c1[nH]sc2c1c(=O)c1cc(F)c(-c3ccc(C4CCCCN4)cc3)cc1n2C1CC1` (configuration not stated): the MIC in assay [1] is 0.25 µg/mL (≈ 0.574 µM); in assay [6], 4 µg/mL (≈ 9.18 µM); in assay [7], 125 ng/mL (≈ 0.287 µM). Moreover, the IC50 in assay [3] amounted to 1000 nM; in assay [5] it was 2600 nM. Also, it took 4 µM to reach half-maximal cytotoxicity in assay [4] (CC50).
Regarding `O=c1[nH]sc2c1c(=O)c1cc(F)c(-c3ccc(CO)cc3)cc1n2C1CC1`, the MIC in assay [1] turned out to be 0.06 µg/mL (≈ 0.157 µM); in assay [6], 4 µg/mL (≈ 10.5 µM); in assay [7], 4 ng/mL (≈ 0.0105 µM). For the same compound, the IC50 was found to be 900 nM in assay [3] and 41000 nM in assay [5]. Moreover, in assay [4], the CC50 is 25 µM.
Consider `Nc1cc(-c2cc3c(cc2F)c(=O)c2c(=O)[nH]sc2n3C2CC2)ccc1F`, for which the values for the minimum inhibitory concentration (MIC) in assay [1], in assay [6] and in assay [7] were 0.125 µg/mL (≈ 0.324 µM), 0.5 µg/mL (≈ 1.3 µM) and 8 ng/mL (≈ 0.0208 µM), respectively. In addition, the IC50 in assay [3] came out at 300 nM; in assay [5], 10000 nM. It took 28 µM to reach half-maximal cytotoxicity in assay [4] (CC50).
For `CN(C)c1ccc(-c2cc3c(cc2F)c(=O)c2c(=O)[nH]sc2n3C2CC2)cc1`, the MIC was determined as 0.5 µg/mL (≈ 1.26 µM) in assay [1], 4 µg/mL (≈ 10.1 µM) in assay [6] and 1 ng/mL (≈ 0.00253 µM) in assay [7]. For the same compound, the CC50 in assay [4] was found to be 51 µM.
For `NCc1cccc(-c2cc3c(cc2F)c(=O)c2c(=O)[nH]sc2n3C2CC2)c1`, the MIC in assay [1] was 0.015 µg/mL (≈ 0.0393 µM); in assay [6] it was 2 µg/mL (≈ 5.24 µM); in assay [7] it was 15 ng/mL (≈ 0.0393 µM). Further, the IC50 is 100 nM in assay [3] and 200 nM in assay [5]. In addition, half-maximal cytotoxicity in assay [4] (CC50) was put at 8 µM.
As to `NCC(=O)Nc1ccc(-c2cc3c(cc2F)c(=O)c2c(=O)[nH]sc2n3C2CC2)cc1`, the minimal inhibitory concentration (MIC) was determined as 1 µg/mL (≈ 2.36 µM) in assay [1], 64 µg/mL (≈ 151 µM) in assay [6] and 250 ng/mL (≈ 0.589 µM) in assay [7]. Further, in assay [4], the 50% cytotoxic concentration (CC50) was > 75 µM.
On to `O=c1[nH]sc2c1c(=O)c1cc(F)c(-c3cccc(CO)c3)cc1n2C1CC1`, for which the MIC in assay [1] stood at 0.125 µg/mL (≈ 0.327 µM); in assay [6], 2 µg/mL (≈ 5.23 µM); in assay [7], 8 ng/mL (≈ 0.0209 µM). The IC50 turned out to be 500 nM in assay [3] and 8200 nM in assay [5].
Consider `Nc1ccc(-c2cc3c(cc2F)c(=O)c2c(=O)[nH]sc2n3C2CC2)cc1`, for which the MIC in assay [1] came out at 0.06 µg/mL (≈ 0.163 µM); in assay [6] it was 0.5 µg/mL (≈ 1.36 µM); in assay [7], 4 ng/mL (≈ 0.0109 µM). The IC50 in assay [3] turned out to be 300 nM; in assay [5], 12000 nM. Besides, half-maximal cytotoxicity in assay [4] (CC50) was put at 34 µM.
For the compound `Cc1cc(-c2cc3c(cc2F)c(=O)c2c(=O)[nH]sc2n3C2CC2)cc(C)c1O`, the MIC in assay [1] was found to be 0.125 µg/mL (≈ 0.315 µM); in assay [6], 2 µg/mL (≈ 5.04 µM); in assay [7] it was 1 ng/mL (≈ 0.00252 µM).
In the case of `N#Cc1cccc(-c2cc3c(cc2F)c(=O)c2c(=O)[nH]sc2n3C2CC2)c1`, the MIC in assay [1] stood at 0.03 µg/mL (≈ 0.0795 µM); in assay [6], 0.125 µg/mL (≈ 0.331 µM); in assay [7], 1 ng/mL (≈ 0.00265 µM). Besides, the CC50 in assay [4] is > 100 µM.
Consider `COc1c(N2CCNC(C)C2)c(F)cc2c(=O)c(C(=O)O)cn(C3CC3)c12` (configuration not stated) [GATIFLOXACIN], for which the MIC in assay [1] was found to be 0.015 µg/mL (≈ 0.04 µM); in assay [6] it was 8 µg/mL (≈ 21.3 µM); in assay [7], 125 ng/mL (≈ 0.333 µM). Besides, the values for the 50% inhibitory concentration (IC50) in assay [3] and in assay [5] were 500 nM and 1200 nM, respectively. This compound registered a CC50 in assay [4] of 67 µM.
